Assay results published in ChEMBL document CHEMBL1821590, “Novel dihydropyrimidines and its pyrazole derivatives: synthesis and pharmacological screening” (Eur J Med Chem, 2011).
≈ marks a conversion by molar mass, not a printed value.

What was measured:
Format in all cases: functional
Candida albicans [1] = experiment: Antimicrobial activity against Candida albicans at 25 ug/ml by paper disc method; settings: read-out: IZ
Procedure, shortened: (§1)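 Paper disc method against A. niger and C. albicans, with compounds at 25, 50 and 100 µg/mL. Amphotericin-B as standard.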

Pseudomonas aeruginosa [2] = experiment: Antimicrobial activity against Pseudomonas aeruginosa at 25 ug/ml by agar plate diffusion technique; settings: read-out: IZ
Procedure, shortened: (§2)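 Agar plate diffusion against E. coli, P. aeruginosa, S. aureus and B. subtilis, with compounds at 25, 50 and 100 µg/mL. Streptomycin as standard.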

Metaphire posthuma [3] = experiment: Anthelmintic activity against Pheretima posthuma assessed as time taken for complete parasite paralysis at 0.2% w/v
Procedure, shortened: (§3)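 Earthworms (Pheretima posthuma) exposed to test solutions at 0.1, 0.2 and 0.5% w/v; time in minutes to complete paralysis (worms motionless) recorded. Albendazole as standard. Mean of three determinations ± S.D.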

Aspergillus niger [4] = experiment: Antimicrobial activity against Aspergillus niger at 25 ug/ml by paper disc method; settings: read-out: IZ; procedure, shortened: as §1
Bacillus subtilis [5] = experiment: Antimicrobial activity against Bacillus subtilis at 50 ug/ml by agar plate diffusion technique; settings: read-out: IZ; procedure, shortened: as §2
Metaphire posthuma [6] = experiment: Anthelmintic activity against Pheretima posthuma assessed as time taken for complete parasite paralysis at 0.1% w/v; procedure, shortened: as §3
[7] = Antioxidant activity assessed as inhibition of lipid peroxidation using egg lecithin liposomes incubated for 1 hr
Procedure, shortened: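 Egg lecithin (3 mg/mL, phosphate buffer pH 7.4) sonicated 10 min to form liposomes. Sample or ascorbic acid (12.5–100 µg/mL) added. Peroxidation induced with FeCl3 and L-ascorbic acid, 1 h at 37 °C. Stopped with HCl/TCA/TBA/BHA, boiled 15 min, centrifuged, supernatant read at 532 nm. Triplicate. % inhibition vs control. IC50 derived.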

Staphylococcus aureus [8] = experiment: Antimicrobial activity against Staphylococcus aureus at 100 ug/ml by agar plate diffusion technique; settings: read-out: IZ; procedure, shortened: as §2
Metaphire posthuma [9] = experiment: Anthelmintic activity against Pheretima posthuma assessed as time taken for parasite death at 0.2% w/v
Procedure, shortened: (§4)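 Earthworms (Pheretima posthuma, spelled Perituma posthuma in text) exposed to test compounds at 0.1, 0.2 and 0.5% w/v. Albendazole served as standard, with an untreated control. Paralysis was recorded as the time until worms became motionless, then time to death was recorded, in minutes. Each value is the mean of three determinations with S.D.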

Metaphire posthuma [10] = experiment: Anthelmintic activity against Pheretima posthuma assessed as time taken for parasite death at 0.5% w/v; procedure, shortened: as §4
Escherichia coli [11] = experiment: Antimicrobial activity against Escherichia coli at 50 ug/ml by agar plate diffusion technique; settings: read-out: IZ; procedure, shortened: as §2
[12] = Antiinflammatory activity assessed as inhibition of albumin denaturation at 100 ug/ml by UV-visible spectrophotometry
Procedure, shortened: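 Compounds dissolved in minimal DMF, diluted in PBS pH 7.4 (final DMF <2.5%). 1 mL test solution (100 µg/mL) plus 1 mL 1% albumin in PBS, 15 min at 27 ± 1 °C, then heated 10 min at 60 ± 1 °C. After cooling, turbidity read at 660 nm. % inhibition = [(Vt/Vc) − 1] × 100 against a no-drug control. Triplicate, averaged. Diclofenac standard.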

Bacillus subtilis [13] = experiment: Antimicrobial activity against Bacillus subtilis at 100 ug/ml by agar plate diffusion technique; settings: read-out: IZ; procedure, shortened: as §2
Staphylococcus aureus [14] = experiment: Antimicrobial activity against Staphylococcus aureus at 25 ug/ml by agar plate diffusion technique; settings: read-out: IZ; procedure, shortened: as §2
Aspergillus niger [15] = experiment: Antimicrobial activity against Aspergillus niger at 50 ug/ml by paper disc method; settings: read-out: IZ; procedure, shortened: as §1
Metaphire posthuma [16] = experiment: Anthelmintic activity against Pheretima posthuma assessed as time taken for complete parasite paralysis at 0.5% w/v; procedure, shortened: as §3
[17] = Antioxidant activity assessed as potassium ferricyanide ion reducing power after 20 mins
Procedure, shortened: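 Oyaizu method. Samples or ascorbic acid in DMF (12.5–100 µg/mL) mixed with 0.2 M phosphate buffer pH 6.6 and 1% potassium ferricyanide, 20 min at 50 °C. 10% TCA added, centrifuged. Supernatant mixed with water and 0.1% FeCl3, read at 700 nm. % = [(Vt/Vc) − 1] × 100. IC50 derived.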

Pseudomonas aeruginosa [18] = experiment: Antimicrobial activity against Pseudomonas aeruginosa at 100 ug/ml by agar plate diffusion technique; settings: read-out: IZ; procedure, shortened: as §2
Aspergillus niger [19] = experiment: Antimicrobial activity against Aspergillus niger at 100 ug/ml by paper disc method; settings: read-out: IZ; procedure, shortened: as §1
Escherichia coli [20] = experiment: Antimicrobial activity against Escherichia coli at 25 ug/ml by agar plate diffusion technique; settings: read-out: IZ; procedure, shortened: as §2
Bacillus subtilis [21] = experiment: Antimicrobial activity against Bacillus subtilis at 25 ug/ml by agar plate diffusion technique; settings: read-out: IZ; procedure, shortened: as §2
Metaphire posthuma [22] = experiment: Anthelmintic activity against Pheretima posthuma assessed as time taken for parasite death at 0.1% w/v; procedure, shortened: as §4
Candida albicans [23] = experiment: Antimicrobial activity against Candida albicans at 50 ug/ml by paper disc method; settings: read-out: IZ; procedure, shortened: as §1
Escherichia coli [24] = experiment: Antimicrobial activity against Escherichia coli at 100 ug/ml by agar plate diffusion technique; settings: read-out: IZ; procedure, shortened: as §2
Pseudomonas aeruginosa [25] = experiment: Antimicrobial activity against Pseudomonas aeruginosa at 50 ug/ml by agar plate diffusion technique; settings: read-out: IZ; procedure, shortened: as §2
Candida albicans [26] = experiment: Antimicrobial activity against Candida albicans at 100 ug/ml by paper disc method; settings: read-out: IZ; procedure, shortened: as §1
[27] = Antioxidant activity assessed as hydrogen peroxide scavenging activity after 10 mins
Procedure, shortened: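 H2O2 (20 mM) in PBS pH 7.4. 1 mL of sample or ascorbic acid in methanol (12.5–100 µg/mL) added to 2 mL H2O2 solution. A230 read after 10 min. % inhibition = [1 − (Vt/Vc)] × 100. Triplicate, averaged. IC50 derived from % inhibition across concentrations.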

[28] = Antioxidant activity assessed as nitric oxide radical scavenging activity after 150 mins
Procedure, shortened: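 10 mM sodium nitroprusside (4 mL), PBS pH 7.4 (1 mL) and sample or ascorbic acid in DMSO (1 mL, 12.5–100 µg/mL), incubated 150 min at 25 °C. Nitrite detected with sulphanilic acid (5 min) then naphthylethylenediamine (30 min, diffused light). Read at […]. Triplicate. % inhibition = [1 − (Vt/Vc)] × 100. IC50 derived from it.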

Staphylococcus aureus [29] = experiment: Antimicrobial activity against Staphylococcus aureus at 50 ug/ml by agar plate diffusion technique; settings: read-out: IZ; procedure, shortened: as §2

Row | SMILES | zone of inhibition at 25 µg/mL (Candida albicans [1]) | zone of inhibition at 25 µg/mL (Pseudomonas aeruginosa [2]) | Time (Metaphire posthuma [3]) | zone of inhibition at 25 µg/mL (Aspergillus niger [4]) | zone of inhibition at 50 µg/mL (Bacillus subtilis [5]) | Time (Metaphire posthuma [6]) | IC50 [7] | zone of inhibition at 100 µg/mL (Staphylococcus aureus [8]) | Time (Metaphire posthuma [9]) | Time (Metaphire posthuma [10]) | zone of inhibition at 50 µg/mL (Escherichia coli [11]) | inhibition [12] | zone of inhibition at 100 µg/mL (Bacillus subtilis [13]) | zone of inhibition at 25 µg/mL (Staphylococcus aureus [14]) | zone of inhibition at 50 µg/mL (Aspergillus niger [15]) | Time (Metaphire posthuma [16]) | IC50 [17] | zone of inhibition at 100 µg/mL (Pseudomonas aeruginosa [18]) | zone of inhibition at 100 µg/mL (Aspergillus niger [19]) | zone of inhibition at 25 µg/mL (Escherichia coli [20]) | also measured
1 | COc1cccc(-c2nc(NN)n(C)c(=O)c2C#N)c1OC | 10.1 mm | 6.15 mm | 55.57 min | 8.38 mm | 12.2 mm | 55.23 min | 37 µg/mL (≈ 123 µM) | 15.8 mm | 70.25 min | 67.22 min | 7.16 mm | 24.6% | 16.7 mm | 8.72 mm | 10.3 mm | 51.42 min | 44 µg/mL (≈ 146 µM) | 9.15 mm | 16.7 mm | 7.38 mm | zone of inhibition at 25 µg/mL (Bacillus subtilis [21]): 9.9 mm; Time (Metaphire posthuma [22]): 71.45 min; zone of inhibition at 50 µg/mL (Candida albicans [23]): 11 mm; zone of inhibition at 100 µg/mL (Escherichia coli [24]): 8.12 mm; zone of inhibition at 50 µg/mL (Pseudomonas aeruginosa [25]): 8.12 mm; zone of inhibition at 100 µg/mL (Candida albicans [26]): 17.9 mm; IC50 [27]: 36 µg/mL (≈ 119 µM); IC50 [28]: 54 µg/mL (≈ 179 µM); zone of inhibition at 50 µg/mL (Staphylococcus aureus [29]): 11.2 mm
2 | CCOC(=O)c1cnn(-c2nc(-c3ccc(Cl)cc3)c(C#N)c(=O)n2C)c1N | 12.2 mm | 11.8 mm | 41.03 min | 11.6 mm | 16.7 mm | 49.28 min | 88 µg/mL (≈ 221 µM) | 22 mm | 58.23 min | 56.33 min | 19.5 mm | 64.6% | 25.4 mm | 13.1 mm | 15.6 mm | 34.76 min | 64 µg/mL (≈ 160 µM) | 25.7 mm | 23.8 mm | 14.7 mm | zone of inhibition at 25 µg/mL (Bacillus subtilis [21]): 14.2 mm; Time (Metaphire posthuma [22]): 64.72 min; zone of inhibition at 50 µg/mL (Candida albicans [23]): 16 mm; zone of inhibition at 100 µg/mL (Escherichia coli [24]): 25 mm; zone of inhibition at 50 µg/mL (Pseudomonas aeruginosa [25]): 17.1 mm; zone of inhibition at 100 µg/mL (Candida albicans [26]): 21.8 mm; IC50 [27]: 94 µg/mL (≈ 236 µM); IC50 [28]: 87 µg/mL (≈ 218 µM); zone of inhibition at 50 µg/mL (Staphylococcus aureus [29]): 17.1 mm
3 | Cn1c(NN)nc(-c2ccccc2F)c(C#N)c1=O | 11.8 mm | 9 mm | 51.34 min | 11.1 mm | 15.7 mm | 54.93 min | 43 µg/mL (≈ 166 µM) | 22.2 mm | 65.43 min | 61.02 min | 13.5 mm | 42.1% | 21.6 mm | 13.6 mm | 14 mm | 48.77 min | 50 µg/mL (≈ 193 µM) | 15.4 mm | 19.6 mm | 9.85 mm | zone of inhibition at 25 µg/mL (Bacillus subtilis [21]): 13.1 mm; Time (Metaphire posthuma [22]): 68.45 min; zone of inhibition at 50 µg/mL (Candida albicans [23]): 17 mm; zone of inhibition at 100 µg/mL (Escherichia coli [24]): 15.3 mm; zone of inhibition at 50 µg/mL (Pseudomonas aeruginosa [25]): 13.8 mm; zone of inhibition at 100 µg/mL (Candida albicans [26]): 19.2 mm; IC50 [27]: 49 µg/mL (≈ 189 µM); IC50 [28]: 60 µg/mL (≈ 231 µM); zone of inhibition at 50 µg/mL (Staphylococcus aureus [29]): 17.3 mm
